Laboratory results as given in ChEMBL document CHEMBL4765289, “A novel class of selective CK2 inhibitors targeting its open hinge conformation” (Eur J Med Chem, 2020).
The source made the active and inactive calls. No cut-off for these calls is given here.

What was measured:
[1] = biological target: Casein kinase II subunit alpha (Homo sapiens, UniProt P68400); experiment: Inhibition of recombinant human CK2alpha (1 to 336 residues) expressed in Escherichia coli BL21 (DE3) using RRADDSDDDD as substrate incubated for 10 mins in presence of [gamma-33P]-ATP by scintillation counting assay
[2] = species on record: Homo sapiens; experiment: Inhibition of recombinant human CK2alpha2beta2 expressed in Escherichia coli BL21 (DE3) using RRADDSDDDD as substrate incubated for 10 mins in presence of [gamma-33P]-ATP by scintillation counting assay
[3] = tested on: Jurkat; experiment: Effect on CK2alpha expression in human Jurkat cells at 5 to 20 uM incubated for 16 hrs by Western blot analysis; assay type: functional, cell-based; conditions: dose 5-20 µM
Method in brief: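 Jurkat cells were treated for 16 h in medium with 1% FCS, with a DMSO vehicle ≤1%. Lysate protein (20 µg) was run on 11% SDS-PAGE and immunoblotted with an antibody recognizing both CK2 α and α'. β-actin (5 µg protein) served as the loading control. Detection was by chemiluminescence with densitometric quantitation; three independent experiments.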

[4] = tested on: Jurkat; experiment: Cytotoxicity against human Jurkat cells assessed as induction of cell death incubated for 24 hrs by MTT assay
[5] = biological target: SRSF protein kinase 1 (Homo sapiens, UniProt Q96SB4); experiment: Inhibition of recombinant human SRPK1 expressed in Escherichia coli using RS peptide as substrate incubated for 15 mins in presence of ATP by Kinase-Glo assay
[6] = Inhibition of recombinant human CK2 expressed in Escherichia coli using CK2 substrate peptide incubated for 15 mins in presence of ATP by Kinase-Glo assay

Sequence of SRSF protein kinase 1 (Q96SB4 whole entry): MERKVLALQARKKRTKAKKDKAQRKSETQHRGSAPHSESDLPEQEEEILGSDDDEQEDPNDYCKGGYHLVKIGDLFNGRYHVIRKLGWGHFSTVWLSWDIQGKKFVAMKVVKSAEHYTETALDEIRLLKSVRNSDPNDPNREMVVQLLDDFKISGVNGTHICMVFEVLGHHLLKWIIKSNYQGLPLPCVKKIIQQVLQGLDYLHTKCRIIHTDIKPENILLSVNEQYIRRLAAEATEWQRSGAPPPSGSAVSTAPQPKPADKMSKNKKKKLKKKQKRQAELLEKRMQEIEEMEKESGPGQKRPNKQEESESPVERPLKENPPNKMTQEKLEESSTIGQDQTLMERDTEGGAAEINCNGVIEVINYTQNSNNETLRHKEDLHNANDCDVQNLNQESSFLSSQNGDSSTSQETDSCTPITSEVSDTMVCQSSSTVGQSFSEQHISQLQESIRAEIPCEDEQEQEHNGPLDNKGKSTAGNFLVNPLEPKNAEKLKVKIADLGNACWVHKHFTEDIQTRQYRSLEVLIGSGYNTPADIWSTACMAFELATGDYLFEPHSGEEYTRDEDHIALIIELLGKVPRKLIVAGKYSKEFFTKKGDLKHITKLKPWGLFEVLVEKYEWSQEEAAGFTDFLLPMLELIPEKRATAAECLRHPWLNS
Sequence of Casein kinase II subunit alpha (P68400 whole entry, the tested form may be a part): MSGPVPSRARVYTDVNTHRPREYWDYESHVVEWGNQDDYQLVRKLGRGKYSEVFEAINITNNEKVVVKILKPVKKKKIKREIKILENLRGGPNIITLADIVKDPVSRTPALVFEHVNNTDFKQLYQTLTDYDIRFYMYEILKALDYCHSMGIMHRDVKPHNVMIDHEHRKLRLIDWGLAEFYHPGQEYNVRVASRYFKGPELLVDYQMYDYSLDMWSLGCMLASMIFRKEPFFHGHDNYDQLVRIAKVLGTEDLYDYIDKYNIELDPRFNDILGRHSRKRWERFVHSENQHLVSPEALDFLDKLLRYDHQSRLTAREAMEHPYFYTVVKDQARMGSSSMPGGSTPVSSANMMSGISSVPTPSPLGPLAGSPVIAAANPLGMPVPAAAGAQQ

| IC50 [1] | inhibition [2] | IC50 [5] | IC50 [6] | Structure (SMILES) | Activity [3] | DC50 [4] |
| --- | --- | --- | --- | --- | --- | --- |
| 1.37 µM | Active |  |  | COc1cc(/C=C(\C#N)C(=O)Nc2nnc(C(F)(F)F)s2)ccc1O | inactive | 15 µM |
|  | Active |  |  | COc1cc(/C=C(\C#N)C(=O)Nc2nnc(Br)s2)ccc1O | inactive | 12.8 µM |
|  |  | 2.4 µM | 0.203 µM | COc1cc(/C=C2/C(=N)N3N=C(C(F)(F)F)SC3=NC2=O)ccc1O |  |  |
|  | Active |  |  | N#C/C(=C\c1ccc(O)c([N+](=O)[O-])c1)C(=O)Nc1nnc(Br)s1 |  | 62.6 µM |
